Where two headings read alike, the source gives them in different places. Marks after values point to notes of the source that are not given here.
Legend:
[1] = assay type: in vivo, mice; conditions: for AUC: over 24 h; for Cmax: mice, bolus by oral gavage, 0.25-24 h, n = 6 +/- SEM
[2] = assay type: in vivo, mice; conditions: for AUC: over 24 h; for Cmax: n = 6 +/- SEM
[3] = system: Kynurenine; assay: Kynurenine production; assay type: cell-based, human; conditions: LPS +, metabolites 250 ng/mL
Outline: (§1)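 Caco-2 grown 18 days on 8 μm transwells to TEER 500 ohm×cm2, set over THP-1 differentiated with PMA (15 nM, 48 h). Pretreatment 24 h with fermented supernatant (50 μL/1 mL) or metabolites (250 ng/mL), with or without AHR antagonist TMF. Challenge with LPS 1 μg/ml, IFN-γ and ATP in both compartments. Read-outs: TEER before and after; kynurenine by chemical assay, % control; IL-1β by ELISA, fold over untreated. n = 4 wells; t-test.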

[4] = system: IL-1β; assay: IL-1β production; assay type: cell-based, human; conditions: LPS +, ELISA, metabolites 250 ng/mL
Outline: as §1

[5] = system: Caco-2 / THP-1 coculture; assay: Transepithelial electrical resistance; assay type: cell-based, human; conditions: LPS +, TMF + (AHR antagonist); metabolites 250 ng/mL
Outline: as §1

[6] = male, mouse, plasma, po, AUC, Chronic BDPP
[7] = male, mouse, plasma, po, AUC, Chronic Synbiotic
[8] = male, mouse, plasma, po, Tmax, Chronic BDPP
[9] = male, mouse, plasma, po, Tmax, Chronic Synbiotic
[10] = male, mouse, brain, po, AUC, Chronic BDPP
[11] = male, mouse, brain, po, AUC, Chronic Synbiotic
[12] = male, mouse, brain, po, Cmax, Chronic BDPP
[13] = male, mouse, brain, po, Cmax, Chronic Synbiotic
[14] = male, mouse, brain, po, Tmax, Chronic BDPP
[15] = male, mouse, brain, po, Tmax, Chronic Synbiotic
[16] = TMF −, fold change from untreated controls

| Structure (SMILES) | AUC [1, 6] [µg·h/mL] | AUC [1, 7] [µg·h/mL] | Tmax [1, 8] [min] | Tmax [1, 9] [min] | AUC [2, 10] [µg·h/mL] | AUC [2, 11] [µg·h/mL] | Cmax [2, 12] [ng/mL] | Cmax [2, 13] [ng/mL] | Tmax [2, 14] [min] | Tmax [2, 15] [min] | other results |
| --- | --- | --- | --- | --- | --- | --- | --- | --- | --- | --- | --- |
| O=C(O)c1ccc(O)c(O)c1 [3,4-diHBA, 3,4-Dihydroxybenzoic acid] | 0.138 | 0.0334 | 18 | 18 | 0.0881 | 0.291 | 15.2 ± 3.1 | 14.4 ± 3.8 | 18 | 30 | – |
| O=C(O)Cc1ccc(O)c(O)c1 [3,4-diHPAA, 3,4-Dihydroxyphenylacetic acid] | 0.74 | 0.344 | 30 | 30 | 2.2 | 2.12 | 100 ± 7 | 126 ± 24 | 60 | 120 | – |
| O=C(O)c1cccc(O)c1 [3-HBA, 3-Hydroxybenzoic acid] | 0.366 | 0.214 | 60 | 60 | 0.0673 | 0.146 | 5.4 ± 0.4 | 8.9 ± 1.8 | 30 | 240 | – |
| O=C(O)Cc1cccc(O)c1 [3-HPAA, 3-Hydroxyphenylacetic acid] | 0.606 | 1.08 | 60 | 18 | 0.029 | 0.0412 | 2.7 ± 0.3 | 3.2 ± 0.5 | 30 | 30 | – |
| O=C(O)CCc1cccc(O)c1 [3-HPPA, 3-(3-Hydroxyphenyl)propionic acid] | 0.0047 | 0.06 | 60 | 120 | – | – | – | – | – | – | – |
| COc1cc(-c2oc3cc(O)cc(O)c3c(=O)c2O)ccc1O [3′-MeQUER, Isorhamnetin] | 0.0156 | 0.0724 | 15 | 30 | 0.0269 | 0.103 | 12.2 ± 6.9 | 28.4 ± 6.3 | 18 | 60 | Kynurenine (% Change) ([3]; TMF +): 129.9 ± 13.8 % Change; Kynurenine (% Change) ([3]; TMF −): 102.3 ± 9.6τ % Change; IL-1β(Fold Change) ([4]; TMF +): 9.4 ± 0.3τ ^* Fold Change; IL-1β(Fold Change) [4, 16]: 6.5 ± 0.4τ Fold Change; TEER (% Control) [5]: 73.4 ± 1.2 % Control |
| O=C(O)c1ccc(O)cc1 [4-HBA, 4-Hydroxybenzoic acid] | 0.866 | 1.28 | – | 1440 | 1.7 | 6.68 | 108 ± 19.3 | 448 ± 15 | 0 | 480 | – |
| O=C(O)C=Cc1ccc(O)cc1 [4-HCA, 4-Hydroxycinnamic acid] | 0.455 | 1.67 | 18 | 18 | – | – | – | – | – | – | – |
| O=C(O)CNC(=O)c1ccc(O)cc1 [4-HHA, 4-Hydroxyhippuric acid] | 0.0017 | 0.0059 | 18 | 120 | – | – | – | – | – | – | – |
| COc1c(O)cc(C(=O)O)cc1O [4-MeGA, 4-O-Methylgallic acid] | 0.336 | 0.163 | 30 | 30 | 0.0033 | 0.0068 | 2.2 ± 0.4 | 5 ± 1 | 30 | 18 | – |
| COc1cc(O)c2c(=O)c(O)c(-c3ccc(O)c(O)c3)oc2c1 [7′-MeQUER, Rhamnetin] | – | 0.0004 | – | 30 | – | 0.00114 | – | 0.1 ± 0.09 | – | 30 | Kynurenine (% Change) ([3]; TMF +): 132.0 ± 13.3 % Change; Kynurenine (% Change) ([3]; TMF −): 119.5 ± 4.3 % Change; IL-1β(Fold Change) ([4]; TMF +): 8.1 ± 0.4τ Fold Change; IL-1β(Fold Change) [4, 16]: 7.9 ± 0.4τ Fold Change; TEER (% Control) [5]: 74.5 ± 2.0 % Control |
| Oc1cc(O)c2c(c1)OC(c1ccc(O)c(O)c1)C(O)C2 (stereo not drawn) [C, Catechin] | – | – | – | – | – | – | – | – | – | – | Tmax ([1]; Plasma, Chronic BDPP): 30 min; Cmax ([1]; Plasma, Chronic BDPP): 55.5 ± 7.8 ng/mL; AUC ([1]; Plasma, Chronic BDPP): 80.6** ng/mL*h; Tmax ([1]; Plasma, Chronic Synbiotic): 60 min; Cmax ([1]; Plasma, Chronic Synbiotic): 0.0098 ± 0.0007 ng/mL; AUC ([1]; Plasma, Chronic Synbiotic): 0.0252 µg·h/mL |
| COc1cc(CCC(=O)O)ccc1O [DHFA, Dihyroferulic acid] | – | – | – | – | – | – | – | – | – | – | Tmax ([1]; Plasma, Chronic BDPP): 18 min; Cmax ([1]; Plasma, Chronic BDPP): 2.5 ± 0.7 ng/mL; AUC ([1]; Plasma, Chronic BDPP): 0.0307 µg·h/mL; Tmax ([1]; Plasma, Chronic Synbiotic): 18 min; Cmax ([1]; Plasma, Chronic Synbiotic): 0.0077 ± 0.0011 ng/mL; AUC ([1]; Plasma, Chronic Synbiotic): 0.0302 µg·h/mL |
| Oc1ccc(CCc2cc(O)cc(O)c2)cc1 [DHRSV, Dihydroresveratrol] | 1.05 | 7.8 | 60 | 480 | – | – | – | – | – | – | – |
| O=C1CCC(Cc2ccc(O)c(O)c2)O1 (stereo not drawn) [DHVL, 5-(3′,4′-Dihydroxyphenyl)-γ-valerolactone] | 0.123 | 0.224 | 30 | 60 | – | – | – | – | – | – | – |
| Oc1cc(O)c2c(c1)O[C@H](c1ccc(O)c(O)c1)[C@H](O)C2 [EC, Epicatechin] | 0.189 | 0.413 | 18 | 18 | – | – | – | – | – | – | – |
| COc1cc(/C=C/C(=O)O)ccc1O [FA, Ferulic acid] | – | – | – | – | – | – | – | – | – | – | Tmax ([1]; Plasma, Chronic BDPP): 30 min; Cmax ([1]; Plasma, Chronic BDPP): 28.9 ± 9.7 ng/mL; AUC ([1]; Plasma, Chronic BDPP): 320.9** ng/mL*h; Tmax ([1]; Plasma, Chronic Synbiotic): 30 min; Cmax ([1]; Plasma, Chronic Synbiotic): 0.0226 ± 0.0062 ng/mL; AUC ([1]; Plasma, Chronic Synbiotic): 0.1388 µg·h/mL; Tmax ([2]; Brain, Chronic BDPP): 30 min; Cmax ([2]; Brain, Chronic BDPP): 1.5 ± 0.3 ng/mL; AUC ([2]; Brain, Chronic BDPP): 0.0188 µg·h/mL; Tmax ([2]; Brain, Chronic Synbiotic): 120 min; Cmax ([2]; Brain, Chronic Synbiotic): 0.0023 ± 0.0006 ng/mL; AUC ([2]; Brain, Chronic Synbiotic): 0.02 µg·h/mL |
| O=C(O)c1cc(O)c(O)c(O)c1 [GA, Gallic acid] | 1.27 | 2.39 | 18 | – | 7.56 | 4.76 | 1340 ± 611 | 336 ± 112 | 18 | 120 | – |
| O=C(O)CNC(=O)c1ccccc1 [HA, Hippuric acid] | 0.889 | 1.32 | 60 | 240 | 0.518 | 1.81 | 22.4 ± 11.6 | 111 ± 7.2 | 60 | 480 | – |
| COc1cc(CC(=O)O)ccc1O [HVA, Homovanillic acid] | 0.205 | 1.47 | 60 | 30 | 5.92 | 6.22 | 296 ± 10 | 301 ± 14 | 60 | 60 | – |
| O=c1c(O)c(-c2cc(O)c(O)c(O)c2)oc2cc(O)cc(O)c12 [MYR, Myricetin] | 0.0853 | 0.305 | 30 | 18 | 0.0978 | 0.578 | 86.5 ± 38 | 118 ± 18 | 18 | 60 | – |
| O=C(O)Cc1ccccc1 [PA, Phenylacetic acid] | 8630 | 8800 | 30 | 240 | 6970 | 14500 | 447000 ± 37200 | 760000 ± 140000 | 30 | 480 | – |
| Oc1cc(O)c2c(c1)O[C@H](c1ccc(O)c(O)c1)[C@H](O)[C@H]2c1c(O)cc(O)c2c1O[C@H](c1ccc(O)c(O)c1)[C@H](O)C2 [PAC-B2, Proanthocyanidin dimer B2] | – | – | – | – | – | – | – | – | – | – | Tmax ([1]; Plasma, Chronic BDPP): 30 min; Cmax ([1]; Plasma, Chronic BDPP): 2.0 ± 0.7 ng/mL; AUC ([1]; Plasma, Chronic BDPP): 0.0015 µg·h/mL; Tmax ([1]; Plasma, Chronic Synbiotic): 30 min; Cmax ([1]; Plasma, Chronic Synbiotic): 0.0027 ± 0.0008 ng/mL; AUC ([1]; Plasma, Chronic Synbiotic): 3.5* ng/mL*h |
| O=c1c(O)c(-c2ccc(O)c(O)c2)oc2cc(O)cc(O)c12 [QUER, Quercetin] | 0.0461 | 0.583 | 18 | 18 | 0.142 | 0.544 | 89.5 ± 48.3 | 98.6 ± 24.7 | 18 | 120 | – |
| Oc1ccc(/C=C/c2cc(O)cc(O)c2)cc1 [RSV, t-Resveratrol (−)] | – | – | – | – | – | – | – | – | – | – | Tmax ([1]; Plasma, Chronic BDPP): 30 min; Cmax ([1]; Plasma, Chronic BDPP): 11628.0 ± 1788.0 ng/mL; AUC ([1]; Plasma, Chronic BDPP): 51313.0* ng/mL*h; Tmax ([1]; Plasma, Chronic Synbiotic): 30 min; Cmax ([1]; Plasma, Chronic Synbiotic): 15.785 ± 4.246 ng/mL; AUC ([1]; Plasma, Chronic Synbiotic): 33.1507 µg·h/mL; Tmax ([2]; Brain, Chronic BDPP): 18 min; Cmax ([2]; Brain, Chronic BDPP): 9.5 ± 2.5 ng/mL; AUC ([2]; Brain, Chronic BDPP): 122.3** ng/mL*h; Tmax ([2]; Brain, Chronic Synbiotic): 120 min; Cmax ([2]; Brain, Chronic Synbiotic): 0.0038 ± 0.0002 ng/mL; AUC ([2]; Brain, Chronic Synbiotic): 0.0331 µg·h/mL |
| COc1cc(C(=O)O)ccc1O [VA, Vanillic acid] | 0.299 | 0.118 | 30 | 18 | 0.169 | 0.205 | 9.7 ± 1 | 13.9 ± 1.8 | 18 | 60 | – |
